15 compounds from ChEMBL document CHEMBL5131563, “Accelerated Identification of Cell Active KRAS Inhibitory Macrocyclic Peptides using Mixture Libraries and Automated Ligand Identification System (ALIS) Technology” (J Med Chem, 2022) can be followed below.

Structures are written as SMILES. Where a SMILES comes first, the peptide text is derived from it. Bridges are numbered along the chain shown (N, C = ends). [ ]: non-standard residue; d: D form. Ala(4-thiazolyl) = N[C@@H](Cc1cscn1)C(=O)O; Bip = N[C@@H](Cc1ccc(-c2ccccc2)cc1)C(=O)O; Dip = N[C@H](C(=O)O)C(c1ccccc1)c1ccccc1; Ala(cPent) = N[C@@H](CC1CCCC1)C(=O)O; hPhe = N[C@@H](CCc1ccccc1)C(=O)O; Cha = N[C@@H](CC1CCCCC1)C(=O)O; hLeu = CC(C)CC[C@H](N)C(=O)O; Nle = CCCC[C@H](N)C(=O)O; Dab = NCC[C@H](N)C(=O)O; Nva = CCC[C@H](N)C(=O)O

One data set deals with GTPase KRas (Homo sapiens, UniProt P01116, G12D). Briefly: Inhibition of recombinant biotinylated KRAS G12D mutant (unknown origin) assessed as inhibition of SOS-catalyzed nucleotide exchange preincubated for 60 mins followed by addition of human SOS protein and unlabeled GTP and measured after 60 mins by TR-FRET analysis. The gist of the method: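 Biotinylated KRAS G12D was treated in EDTA buffer (1 h, RT), then loaded at 90 nM with 900 nM Bodipy-GDP and 15 nM Tb-streptavidin in Mg2+ buffer, HEPES pH 7.5 (6 h, RT). It was used at 1.5 nM assay solution with a 10-point, 3-fold DMSO compound series for 60 min at RT. A solution of 120 nM human SOS plus GTP was added for 60 min. The read-out was TR-FRET at 520/495 nm, normalized to DMSO and saturating-inhibitor controls, with a 4-parameter fit.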

Data set [1] in a line: Stability in human HeLa cell homogenate assessed as half life by LC-MS/MS analysis. Type of data set: ADME, cell-based. The gist of the method: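 HeLa cells suspended at 1 × 10^6 cells/mL, probe-sonicated on ice until homogeneous, stored frozen at –20 °C. Peptides incubated with homogenate (1 × 10^6 cells/mL equivalent); peptide loss over time quantified by LC-MS/MS to derive t1/2.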

Sequence of GTPase KRas (P01116 whole entry G12D): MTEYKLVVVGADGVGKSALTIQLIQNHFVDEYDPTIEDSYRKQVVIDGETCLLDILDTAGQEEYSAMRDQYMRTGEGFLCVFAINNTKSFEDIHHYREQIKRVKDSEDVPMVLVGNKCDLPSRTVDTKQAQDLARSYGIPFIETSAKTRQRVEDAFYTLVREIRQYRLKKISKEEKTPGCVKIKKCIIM

As usually defined, the IC50 is the concentration needed to halve the response being measured. Usually half-life stands for the time in which the quantity being followed falls by half. Turning to `CCC[C@@H]1NC(=O)[C@H](CC2CCCCC2)NC(=O)[C@H](CC(C)C)NC(=O)[C@@H]2CCCN2C(=O)[C@@H](NC(=O)[C@H](CCCNC(=N)N)NC(=O)[C@H](CCCNC(=N)N)NC(C)=O)CSSC[C@@H](C(=O)N[C@@H](CCCNC(=N)N)C(=O)N[C@@H](CCCNC(=N)N)C(N)=O)NC(=O)[C@H](C(C)C)NC(=O)[C@@H]2CCCN2C(=O)[C@H](CC(=O)O)NC(=O)[C@H](Cc2ccc(O)cc2)NC(=O)[C@H](CO)NC1=O` (Ac-RRCPL[Cha][Nva]SYDPVCRR-NH2; disulfide 3-13), at GTPase KRas, the half-maximal inhibitory concentration (IC50) was greater than 11100 nM. In addition, the half-life in data set [1] was 27 min.

Turning to `CC(=O)N[C@@H](CCCNC(=N)N)C(=O)N[C@@H](CCCNC(=N)N)C(=O)N[C@H]1CSSC[C@@H](C(=O)N[C@@H](CCCNC(=N)N)C(=O)N[C@@H](CCCNC(=N)N)C(N)=O)NC(=O)[C@H](C(C)C)NC(=O)[C@@H]2CCCN2C(=O)[C@H](CC(=O)O)NC(=O)[C@H](Cc2ccc(O)cc2)NC(=O)[C@H](CO)NC(=O)[C@H](CCC(C)C)NC(=O)[C@H](CC2CCCCC2)NC(=O)[C@H](CC(C)C)NC(=O)[C@@H]2CCCN2C1=O` (Ac-RRCPL[Cha][hLeu]SYDPVCRR-NH2; disulfide 3-13), at GTPase KRas, the 50% inhibitory concentration (IC50) was greater than 11100 nM. Further, the half-life in data set [1] was determined as 25 min.

Consider `CC(=O)N[C@@H](CCCNC(=N)N)C(=O)N[C@@H](CCCNC(=N)N)C(=O)N[C@H]1CSSC[C@@H](C(=O)N[C@@H](CCCNC(=N)N)C(=O)N[C@@H](CCCNC(=N)N)C(N)=O)NC(=O)[C@H](C(C)C)NC(=O)[C@@H]2CCCN2C(=O)[C@H](CC(=O)O)NC(=O)[C@H](Cc2ccc(O)cc2)NC(=O)[C@H](CO)NC(=O)[C@H](CC2CCCC2)NC(=O)[C@H](CCc2ccccc2)NC(=O)[C@H](CC(C)C)NC(=O)[C@@H]2CCCN2C1=O` (Ac-RRCPL[hPhe][Ala(cPent)]SYDPVCRR-NH2; disulfide 3-13), for which the half-maximal inhibitory concentration (IC50) at GTPase KRas was greater than 11100 nM. For the same compound, in data set [1], the half-life worked out at 16 min.

Take `CC[C@H](C)[C@@H]1NC(=O)[C@H](Cc2ccc(O)cc2)NC(=O)[C@H](CC(C)C)NC(=O)[C@@H]2CCCN2C(=O)[C@@H](NC(=O)[C@H](CCCNC(=N)N)NC(=O)[C@H](CCCNC(=N)N)NC(C)=O)CSSC[C@@H](C(=O)N[C@@H](CCCNC(=N)N)C(=O)N[C@@H](CCCNC(=N)N)C(N)=O)NC(=O)[C@H](C(C)C)NC(=O)[C@@H]2CCCN2C(=O)[C@H](CC(=O)O)NC(=O)[C@H](CC2CCCCC2)NC(=O)[C@H](CO)NC1=O`: on GTPase KRas, the IC50 is 1470 nM. In data set [1], the half-life was determined as 15 min.

Turning to `CCCC[C@@H]1NC(=O)[C@H]([C@@H](C)CC)NC(=O)[C@H](Cc2ccc(O)cc2)NC(=O)[C@H](CC(C)C)NC(=O)[C@@H]2CCCN2C(=O)[C@@H](NC(=O)[C@H](CCCNC(=N)N)NC(=O)[C@H](CCCNC(=N)N)NC(C)=O)CSSC[C@@H](C(=O)N[C@@H](CCCNC(=N)N)C(=O)N[C@@H](CCCNC(=N)N)C(N)=O)NC(=O)[C@H](C(C)C)NC(=O)[C@@H]2CCCN2C(=O)[C@H](CC(=O)O)NC(=O)[C@H](Cc2ccc(O)cc2)NC1=O` (Ac-RRCPLYI[Nle]YDPVCRR-NH2; disulfide 3-13), the IC50 on GTPase KRas was greater than 11100 nM. Also, in data set [1], the half-life was 25 min.

Regarding `CC[C@H](C)[C@@H]1NC(=O)[C@H](Cc2ccc(O)cc2)NC(=O)[C@H](CC(C)C)NC(=O)[C@@H]2CCCN2C(=O)[C@@H](NC(=O)[C@H](CCCNC(=N)N)NC(=O)[C@H](CCCNC(=N)N)NC(C)=O)CSSC[C@@H](C(=O)N[C@@H](CCCNC(=N)N)C(=O)N[C@@H](CCCNC(=N)N)C(N)=O)NC(=O)[C@H](C(C)C)NC(=O)[C@@H]2CCCN2C(=O)[C@H](CC(=O)O)NC(=O)[C@H](C(c2ccccc2)c2ccccc2)NC(=O)[C@H](CO)NC1=O`, on GTPase KRas, the IC50 is 251 nM. For the same compound, in data set [1], the half-life was 30 min.

Regarding `CC(=O)N[C@@H](CCCNC(=N)N)C(=O)N[C@@H](CCCNC(=N)N)C(=O)N[C@H]1CSSC[C@@H](C(=O)N[C@@H](CCCNC(=N)N)C(=O)N[C@@H](CCCNC(=N)N)C(N)=O)NC(=O)[C@H](C(C)C)NC(=O)[C@@H]2CCCN2C(=O)[C@H](CC(=O)O)NC(=O)[C@H](Cc2ccc(O)cc2)NC(=O)[C@H](CO)NC(=O)[C@H](CCC(C)C)NC(=O)[C@H](CCc2ccccc2)NC(=O)[C@H](CC(C)C)NC(=O)[C@@H]2CCCN2C1=O` (Ac-RRCPL[hPhe][hLeu]SYDPVCRR-NH2; disulfide 3-13), the IC50 on GTPase KRas was greater than 11100 nM. In addition, in data set [1], the half-life was found to be 14 min.

In the case of `CC[C@H](C)[C@@H]1NC(=O)[C@H](Cc2ccc(O)cc2)NC(=O)[C@H](CC(C)C)NC(=O)[C@@H]2CCCN2C(=O)[C@@H](NC(=O)[C@H](CCCNC(=N)N)NC(=O)[C@H](CCCNC(=N)N)NC(C)=O)CSSC[C@@H](C(=O)N[C@@H](CCCNC(=N)N)C(=O)N[C@@H](CCCNC(=N)N)C(N)=O)NC(=O)[C@H](C(C)C)NC(=O)[C@@H]2CCCN2C(=O)[C@H](CC(=O)O)NC(=O)[C@H](C(c2ccccc2)c2ccccc2)NC(=O)[C@H](CCN)NC1=O` (Ac-RRCPLYI[Dab][Dip]DPVCRR-NH2; disulfide 3-13), at GTPase KRas, the IC50 is greater than 11100 nM. For the same compound, the half-life in data set [1] was found to be 34 min.

As to `CC[C@H](C)[C@@H]1NC(=O)[C@H](Cc2ccc(O)cc2)NC(=O)[C@H](CC(C)C)NC(=O)[C@@H]2CCCN2C(=O)[C@@H](NC(=O)[C@H](CCCNC(=N)N)NC(=O)[C@H](CCCNC(=N)N)NC(C)=O)CSSC[C@@H](C(=O)N[C@@H](CCCNC(=N)N)C(=O)N[C@@H](CCCNC(=N)N)C(N)=O)NC(=O)[C@H](C(C)C)NC(=O)[C@@H]2CCCN2C(=O)[C@H](CC(=O)O)NC(=O)[C@H](Cc2ccc(O)cc2)NC(=O)[C@H](Cc2cscn2)NC1=O` (Ac-RRCPLYI[Ala(4-thiazolyl)]YDPVCRR-NH2; disulfide 3-13), the 50% inhibitory concentration (IC50) on GTPase KRas came to 2270 nM. Further, the half-life in data set [1] was found to be 22 min.

Turning to `CCCC[C@@H]1NC(=O)[C@H]([C@@H](C)CC)NC(=O)[C@H](Cc2ccc(O)cc2)NC(=O)[C@H](CC(C)C)NC(=O)[C@@H]2CCCN2C(=O)[C@@H](NC(=O)[C@H](CCCNC(=N)N)NC(=O)[C@H](CCCNC(=N)N)NC(C)=O)CSSC[C@@H](C(=O)N[C@@H](CCCNC(=N)N)C(=O)N[C@@H](CCCNC(=N)N)C(N)=O)NC(=O)[C@H](C(C)C)NC(=O)[C@@H]2CCCN2C(=O)[C@H](CC(=O)O)NC(=O)[C@H](CC2CCCCC2)NC1=O` (Ac-RRCPLYI[Nle][Cha]DPVCRR-NH2; disulfide 3-13), the IC50 at GTPase KRas is greater than 11100 nM. Also, the half-life in data set [1] was determined as 26 min.

As to `CCC[C@@H]1NC(=O)[C@H](Cc2ccc(-c3ccccc3)cc2)NC(=O)[C@H](CC(C)C)NC(=O)[C@@H]2CCCN2C(=O)[C@@H](NC(=O)[C@H](CCCNC(=N)N)NC(=O)[C@H](CCCNC(=N)N)NC(C)=O)CSSC[C@@H](C(=O)N[C@@H](CCCNC(=N)N)C(=O)N[C@@H](CCCNC(=N)N)C(N)=O)NC(=O)[C@H](C(C)C)NC(=O)[C@@H]2CCCN2C(=O)[C@H](CC(=O)O)NC(=O)[C@H](Cc2ccc(O)cc2)NC(=O)[C@H](CO)NC1=O` (Ac-RRCPL[Bip][Nva]SYDPVCRR-NH2; disulfide 3-13), the IC50 at GTPase KRas worked out at 604 nM. Further, the half-life in data set [1] turned out to be 26 min.

In the case of `CC(=O)N[C@@H](CCCNC(=N)N)C(=O)N[C@@H](CCCNC(=N)N)C(=O)N[C@H]1CSSC[C@@H](C(=O)N[C@@H](CCCNC(=N)N)C(=O)N[C@@H](CCCNC(=N)N)C(N)=O)NC(=O)[C@H](C(C)C)NC(=O)[C@@H]2CCCN2C(=O)[C@H](CC(=O)O)NC(=O)[C@H](Cc2ccc(O)cc2)NC(=O)[C@H](CO)NC(=O)[C@H](CCC(C)C)NC(=O)[C@H](Cc2ccc(-c3ccccc3)cc2)NC(=O)[C@H](CC(C)C)NC(=O)[C@@H]2CCCN2C1=O` (Ac-RRCPL[Bip][hLeu]SYDPVCRR-NH2; disulfide 3-13), the half-maximal inhibitory concentration (IC50) on GTPase KRas was greater than 11100 nM. Further, the half-life in data set [1] stood at 17 min.

Consider `CC[C@H](C)[C@@H]1NC(=O)[C@H](Cc2ccc(O)cc2)NC(=O)[C@H](CC(C)C)NC(=O)[C@@H]2CCCN2C(=O)[C@@H](NC(=O)[C@H](CCCNC(=N)N)NC(=O)[C@H](CCCNC(=N)N)NC(C)=O)CSSC[C@@H](C(=O)N[C@@H](CCCNC(=N)N)C(=O)N[C@@H](CCCNC(=N)N)C(N)=O)NC(=O)[C@H](C(C)C)NC(=O)[C@@H]2CCCN2C(=O)[C@H](CC(=O)O)NC(=O)[C@H](Cc2cc(F)c(F)c(F)c2)NC(=O)[C@H](CO)NC1=O`, for which the IC50 on GTPase KRas amounted to 193 nM. In addition, the half-life in data set [1] amounted to 18 min.

On to `CC(=O)N[C@@H](CCCNC(=N)N)C(=O)N[C@@H](CCCNC(=N)N)C(=O)N[C@H]1CSSC[C@@H](C(=O)N[C@@H](CCCNC(=N)N)C(=O)N[C@@H](CCCNC(=N)N)C(N)=O)NC(=O)[C@H](C(C)C)NC(=O)[C@@H]2CCCN2C(=O)[C@H](CC(=O)O)NC(=O)[C@H](Cc2ccc(O)cc2)NC(=O)[C@H](CO)NC(=O)[C@H](CCC(C)C)NC(=O)[C@H](Cc2ccc(O)cc2)NC(=O)[C@H](CC(C)C)NC(=O)[C@@H]2CCCN2C1=O` (Ac-RRCPLY[hLeu]SYDPVCRR-NH2; disulfide 3-13), for which, at GTPase KRas, the 50% inhibitory concentration (IC50) was greater than 11100 nM. In addition, in data set [1], the half-life came out at 28 min.

For the compound `CC[C@H](C)[C@@H]1NC(=O)[C@H](CC2CCCCC2)NC(=O)[C@H](CC(C)C)NC(=O)[C@@H]2CCCN2C(=O)[C@@H](NC(=O)[C@H](CCCNC(=N)N)NC(=O)[C@H](CCCNC(=N)N)NC(C)=O)CSSC[C@@H](C(=O)N[C@@H](CCCNC(=N)N)C(=O)N[C@@H](CCCNC(=N)N)C(N)=O)NC(=O)[C@H](C(C)C)NC(=O)[C@@H]2CCCN2C(=O)[C@H](CC(=O)O)NC(=O)[C@H](Cc2ccc(O)cc2)NC(=O)[C@H](CO)NC1=O` (Ac-RRCPL[Cha]ISYDPVCRR-NH2; disulfide 3-13), the IC50 on GTPase KRas came out at 161 nM. In data set [1], the half-life was 21 min.
